# According to ChEMBL document CHEMBL5528013 (Eur J Med Chem, 2024):
# Assays:
# MOLM-14 [1] = test: Antiproliferative activity against human MOLM-14 cells harboring FLT3-D835Y mutant assessed as inhibition of cell growth incubated for 72 hrs by resazurin dye based assay; type: functional; conditions: MOLM-14, 72 h
# Outline: (§1)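 Logarithmic-phase cells were seeded at 5000 per well and treated 24 h later, in triplicate, with various concentrations for 72 h. MOLM14 lines were grown in RPMI with 10 % FBS, and other lines per provider instructions, all at 37 °C and 5 % CO2. Resazurin was then added for 4–6 h and fluorescence read. GI50 was taken from percent growth versus DMSO control, fitted with a variable-slope normalized-response model; at least three runs.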
# MOLM-14 [2] = test: Antiproliferative activity against human MOLM-14 cells assessed as inhibition of cell growth incubated for 72 hrs by resazurin dye based assay; type: functional; conditions: MOLM-14, 72 h; outline: as §1
# K562 = test: Antiproliferative activity against human K562 cells assessed as inhibition of cell growth incubated for 72 hrs by resazurin dye based assay; type: functional; conditions: K562, 72 h; outline: as §1
# MOLM-14 [3] = type: functional, cell-based; conditions: Homo sapiens, MOLM-14, 72 h
# [4] = target: T1, Receptor-type tyrosine-protein kinase FLT3 (Homo sapiens, UniProt P36888); test: Inhibition of FLT3 (unknown origin) by bioluminescent ADP-Glo assay
# T1 sequence (P36888 whole entry): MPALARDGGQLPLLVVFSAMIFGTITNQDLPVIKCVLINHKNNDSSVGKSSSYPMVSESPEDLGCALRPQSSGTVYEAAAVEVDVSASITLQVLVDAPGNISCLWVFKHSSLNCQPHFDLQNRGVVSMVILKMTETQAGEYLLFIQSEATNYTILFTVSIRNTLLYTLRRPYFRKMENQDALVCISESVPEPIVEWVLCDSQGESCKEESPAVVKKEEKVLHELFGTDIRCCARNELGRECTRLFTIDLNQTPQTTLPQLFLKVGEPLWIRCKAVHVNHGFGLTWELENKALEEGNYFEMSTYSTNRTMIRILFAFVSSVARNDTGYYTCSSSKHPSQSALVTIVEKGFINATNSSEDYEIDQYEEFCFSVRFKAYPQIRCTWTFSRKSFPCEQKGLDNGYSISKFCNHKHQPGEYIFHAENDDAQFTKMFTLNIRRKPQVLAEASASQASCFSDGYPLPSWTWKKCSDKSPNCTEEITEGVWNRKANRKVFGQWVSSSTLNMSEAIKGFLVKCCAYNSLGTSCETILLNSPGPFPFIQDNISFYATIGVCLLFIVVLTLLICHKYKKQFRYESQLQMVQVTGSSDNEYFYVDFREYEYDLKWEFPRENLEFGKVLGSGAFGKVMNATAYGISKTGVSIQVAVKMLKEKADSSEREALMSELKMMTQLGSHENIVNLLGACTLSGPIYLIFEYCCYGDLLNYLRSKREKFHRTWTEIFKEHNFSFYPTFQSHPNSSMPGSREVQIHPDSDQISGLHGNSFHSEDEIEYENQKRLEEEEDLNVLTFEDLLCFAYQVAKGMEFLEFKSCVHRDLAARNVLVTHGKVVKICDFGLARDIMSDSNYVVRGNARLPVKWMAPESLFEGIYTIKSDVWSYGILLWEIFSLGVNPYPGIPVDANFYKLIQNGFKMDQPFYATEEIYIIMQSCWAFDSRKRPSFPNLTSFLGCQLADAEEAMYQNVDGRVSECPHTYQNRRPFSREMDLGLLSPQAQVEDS
# MDA-MB-231 = test: Antiproliferative activity against human MDA-MB-231 cells lacking FLT3 activating mutations assessed as inhibition of cell growth incubated for 72 hrs by resazurin dye based assay; type: functional; conditions: MDA-MB-231, 72 h; outline: as §1
# [5] = Cytotoxicity against HEK293 cells lacking FLT3 activating mutations assessed as inhibition of cell growth incubated for 72 hrs by resazurin dye based assay; type: toxicity; conditions: human; outline: as §1
Compound,IC50 (MOLM-14 [1]) [nM],IC50 (MOLM-14 [2]) [nM],IC50 (K562) [nM],IC50 (MOLM-14 [3]) [nM],IC50 [4] [nM],IC50 (MDA-MB-231) [nM],IC50 at 72 h [5] [nM]
Cn1cc(-c2ccn3c(-c4cccc(Nc5ccc(C(F)(F)F)cc5)n4)cnc3c2)cn1,18.9,33.3,> 1000,160,–,–,–
Cn1cc(-c2ccn3c(-c4cccc(Nc5cc(C(C)(C)C)nn5-c5ccc(F)cc5)n4)cnc3c2)cn1,56,18,> 1000,> 1000,–,–,–
COc1cc(Nc2cccc(-c3cnc4cc(-c5cnn(C)c5)ccn34)n2)cc(OC)c1OC,27.5,6.95,960,105,–,–,–
COc1cc2/c(=N/c3ccc(Br)cc3F)nc[nH]c2cc1OCC1CCN(C)CC1 [VANDETANIB],–,–,–,> 20000,–,–,–
Cn1cc(-c2ccn3c(-c4cccc(NCc5c(F)cccc5F)n4)cnc3c2)cn1,5.9,1.31,119,566,–,–,–
Cn1cc(-c2ccn3c(-c4cccc(Nc5ccc(OCCN6CCCC6)cc5)n4)cnc3c2)cn1,2.21,0.77,> 1000,12.5,–,–,–
Cn1cc(-c2ccn3c(-c4cccc(N5CCN(C(=O)OC(C)(C)C)CC5)n4)cnc3c2)cn1,259,51.9,> 1000,794,–,–,–
Cn1cc(-c2ccn3c(-c4cccc(Nc5ccccc5C(F)(F)F)n4)cnc3c2)cn1,0.31,0.95,262,184,–,–,–
Cc1ccc(-n2nc(C(C)(C)C)cc2Nc2cccc(-c3cnc4cc(-c5ccc(S(C)(=O)=O)cc5)ccn34)n2)cc1,613,278,> 1000,> 1000,–,–,–
Cn1cc(-c2ccn3c(-c4ccc(Cl)cc4)cnc3c2)cn1,166,16.9,> 1000,293,–,–,–
Cn1nc(C(C)(C)C)cc1Nc1cccc(-c2cnc3cc(-c4ccc(S(C)(=O)=O)cc4)ccn23)n1,5.32,4.3,688,54.2,–,–,–
Cn1cc(-c2ccn3c(-c4cccc(Nc5ccc(OCCN6CCCCC6)cc5)n4)cnc3c2)cn1,0.77,0.19,> 1000,9.8,–,–,–
Cc1ccc(-n2nc(C(C)(C)C)cc2Nc2cccc(-c3cnc4cc(-c5cnn(C)c5)ccn34)n2)cc1,414,162,> 1000,> 1000,–,–,–
COc1cc(Nc2cccc(-c3cnc4cc(-c5ccc(S(C)(=O)=O)cc5)ccn34)n2)cc(OC)c1OC,43.9,–,> 1000,130,94.6,> 1000,> 1000
Cn1cc(-c2ccn3c(-c4cccc(Nc5ccc(N6CCOCC6)cc5)n4)cnc3c2)cn1,1.41,3.25,> 1000,238,–,–,–
Cn1cc(-c2ccn3c(-c4cccc(Nc5ccc(C(=O)OC(C)(C)C)cc5)n4)cnc3c2)cn1,76.6,76.6,> 1000,792,–,–,–
Cn1cc(-c2ccn3c(-c4cccc(Cl)c4)cnc3c2)cn1,591,29.5,> 1000,304,–,–,–
CCOC(=O)Cc1ccc(Nc2cccc(-c3cnc4cc(-c5cnn(C)c5)ccn34)n2)cc1,121,99,> 1000,> 1000,–,–,–
CCN(CC)CCOc1ccc(Nc2cccc(-c3cnc4cc(-c5cnn(C)c5)ccn34)n2)cc1,0.87,0.51,924,7.42,–,–,–
CCc1nc(C(N)=O)c(Nc2ccc(N3CCC(N4CCN(C)CC4)CC3)c(OC)c2)nc1NC1CCOCC1 [GILTERITINIB],–,–,> 1000,–,–,–,–
Cn1cc(-c2ccn3c(-c4cccc(Nc5ccc6c(c5)OCCO6)n4)cnc3c2)cn1,0.87,1.72,> 1000,9.98,–,–,–
Cn1cc(-c2ccn3c(-c4cccc(Nc5ccc(OCCN6CCOCC6)cc5)n4)cnc3c2)cn1,1.83,1,> 1000,7.1,–,–,–
CC1CN(c2cccc(-c3cnc4cc(-c5cnn(C)c5)ccn34)n2)CCN1C(=O)OC(C)(C)C (stereo not drawn),353,101,> 1000,426,–,–,–
Cn1cc(-c2ccn3c(-c4cccc(NC5CCN(C(=O)OC(C)(C)C)CC5)n4)cnc3c2)cn1,18.2,17.2,> 1000,97.5,–,–,–
COC(=O)c1ccc(C)c(Nc2cccc(-c3cnc4cc(-c5cnn(C)c5)ccn34)n2)c1,177,233,> 1000,> 1000,–,–,–
CC(C)(C)c1ccc(Nc2cccc(-c3cnc4cc(-c5ccc(S(C)(=O)=O)cc5)ccn34)n2)cc1,203,110,> 1000,> 1000,–,–,–
Cn1cc(-c2ccn3c(-c4ccccc4Cl)cnc3c2)cn1,> 1000,397,> 1000,> 1000,–,–,–
Cn1cc(-c2ccn3c(-c4cccc(Nc5ccc(OC(F)(F)F)cc5)n4)cnc3c2)cn1,49.9,19.3,> 1000,462,–,–,–

# Now from value to compound, other results behind:
IC50 (MOLM-14 [1]) [nM],IC50 (MOLM-14 [2]) [nM],IC50 (K562) [nM],IC50 (MOLM-14 [3]) [nM],IC50 [4] [nM],IC50 (MDA-MB-231) [nM],Compound,IC50 at 72 h [5] [nM]
5.19,6.82,923,314,–,–,Cn1cc(-c2ccn3c(-c4cccc(Nc5ccc([N+](=O)[O-])cc5)n4)cnc3c2)cn1,–
2.46,4.03,115,259,–,–,Cn1cc(-c2ccn3c(-c4cccc(Nc5cnccn5)n4)cnc3c2)cn1,–
5.67,–,219,18.9,–,–,Cc1ccc(Nc2cccc(-c3cnc4cc(-c5cnn(C)c5)ccn34)n2)cc1,–
23.1,28.8,736,337,–,–,Cn1cc(-c2ccn3c(-c4cccc(Nc5ccc(Cl)cc5)n4)cnc3c2)cn1,–
2.59,3.8,210,32.6,–,–,Cn1cc(-c2ccn3c(-c4cccc(Nc5cc(C(C)(C)C)nn5C)n4)cnc3c2)cn1,–
265,154,> 1000,412,288,> 1000,Cn1cc(-c2ccn3c(-c4cccc(Nc5cccc(C(C)(C)C)c5)n4)cnc3c2)cn1,993
3.62,9.03,927,294,–,–,CCc1ccc(Nc2cccc(-c3cnc4cc(-c5cnn(C)c5)ccn34)n2)cc1,–
48,18.3,> 1000,135,–,–,Cn1cc(-c2ccn3c(-c4cccc(Nc5ccc(C#N)cc5)n4)cnc3c2)cn1,–
3.2,2.24,132,28.9,–,–,Cn1cc(-c2ccn3c(-c4cccc(Nc5cccc(C(F)(F)F)c5)n4)cnc3c2)cn1,–
228,28.7,> 1000,458,–,–,Cn1cc(-c2ccn3c(-c4cccc(Cl)n4)cnc3c2)cn1,–
41.9,–,> 1000,> 1000,–,–,Cn1cc(-c2ccn3c(-c4cccc(Nc5ccc(C(C)(C)C)cc5)n4)cnc3c2)cn1,–
4.39,6.76,> 1000,90.7,–,–,C=Cc1ccc(Nc2cccc(-c3cnc4cc(-c5cnn(C)c5)ccn34)n2)cc1,–
4.91,6.09,–,920,–,–,Cn1cc(-c2ccn3c(-c4cccc(Nc5ccc6c(c5)OCO6)n4)cnc3c2)cn1,–
8.91,13.5,> 1000,142,–,–,CC(C)c1ccc(Nc2cccc(-c3cnc4cc(-c5cnn(C)c5)ccn34)n2)cc1,–
1.65,2.38,274,14.4,–,–,COc1ccccc1Nc1cccc(-c2cnc3cc(-c4cnn(C)c4)ccn23)n1,–
